The structures appear in SMILES notation.

For one data set, the target named is T1, Hexokinase-4 (Homo sapiens, UniProt P35557).
T1 sequence (P35557 whole entry): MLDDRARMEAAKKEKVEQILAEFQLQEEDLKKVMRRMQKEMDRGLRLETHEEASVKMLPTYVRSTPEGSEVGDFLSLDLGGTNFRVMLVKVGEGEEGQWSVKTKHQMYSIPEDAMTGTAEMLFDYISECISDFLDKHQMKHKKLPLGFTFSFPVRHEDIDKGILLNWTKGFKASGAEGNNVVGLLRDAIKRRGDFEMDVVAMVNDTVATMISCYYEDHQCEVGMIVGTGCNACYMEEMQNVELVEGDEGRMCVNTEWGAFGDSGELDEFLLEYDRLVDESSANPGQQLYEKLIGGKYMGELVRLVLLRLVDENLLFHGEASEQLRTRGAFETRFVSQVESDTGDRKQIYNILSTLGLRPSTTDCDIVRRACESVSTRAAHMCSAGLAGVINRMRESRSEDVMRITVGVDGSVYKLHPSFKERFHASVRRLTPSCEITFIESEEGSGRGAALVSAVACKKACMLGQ
Put plainly: Activation of human recombinant glucokinase expressed in Escherichia coli BL21(DE3) coexpressing G6PDH assessed as glucose 6-phosphate formation by spectrometric analysis.

For data set [1], the target named is T2, Hexokinase-4 (Homo sapiens) (UniProt P35557).
T2 sequence (whole entry): T1 sequence (P35557 whole entry)
As to the kind of experiment: Activation of human recombinant glucokinase expressed in Escherichia coli BL21(DE3) coexpressing G6PDH assessed as glucose 6-phosphate formation by spectrometric analysis relative to control. The essentials: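 N-terminal His6-tagged human GK, expressed in E. coli BL21(DE3), purified on Ni-NTA. NADPH formation followed as rate of A340. Fold activation taken against DMSO control (100%), and maximum fold reported.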

The next data set relates to Mus musculus. As to the kind of experiment: Hypoglycemic activity in ICR mouse assessed as reduction in blood glucose level at 10 mg/kg, po measured within 1 hr relative to control. The format is functional. On the set-up: scale not given: the % may be the effect or the level left. A digest of the protocol:
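Male ICR mice, 8 weeks old, on a reversed light cycle, were fasted 2 h with water allowed and grouped by body weight. They were dosed orally with 10 mg/kg or with vehicle (0.5% carboxymethylcellulose). Blood glucose was tracked, with ΔBG taken from 0 min, and reduction expressed against vehicle within 1 h. Mean ± SEM, n = 6.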

Data set [2] can be described thus: Clearance in ICR mouse at 10 mg/kg, iv. It counts as ADME, organism-based. On the set-up: dose 10 mg/kg, route intravenous. The conditions noted are these: in vivo. The essentials:
(§1)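 Mice received a single iv dose of 10 mg/kg or a single po dose of 20 mg/kg. Vehicle was DMSO, tween-80 and normal saline. Plasma concentration–time data gave CL, Vss and t1/2 from the iv arm, and Cmax, Tmax, AUC0-∞ and F from the po arm. Values are the average of three runs.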

Data set [3] in a line: Volume of distribution at steady state in ICR mouse at 10 mg/kg, iv. It counts as ADME, organism-based. The arrangement: dose 10 mg/kg, route intravenous. The conditions noted are these: in vivo, read-out: Vdss. A digest of the protocol:
as §1

The nature of data set [4]: Half life in ICR mouse at 10 mg/kg, iv. It counts as ADME, organism-based. On the set-up: dose 10 mg/kg, route intravenous. Conditions: in vivo. A digest of the protocol:
as §1

A short description of data set [5]: Cmax in ICR mouse at 20 mg/kg, po. The arrangement: dose 20 mg/kg, route oral. It counts as ADME, organism-based. The conditions noted are these: in vivo. The essentials: as §1
The nature of data set [6]: Tmax in ICR mouse at 20 mg/kg, po. It counts as ADME, organism-based. The arrangement: dose 20 mg/kg, route oral. The conditions noted are these: in vivo. A digest of the protocol: as §1
Data set [7] in a line: AUC (0 to infinity) in ICR mouse at 20 mg/kg, po. The conditions noted are these: plasma. The arrangement: time infinity, dose 20 mg/kg, route oral. It counts as ADME, organism-based. A digest of the protocol: as §1
The nature of data set [8]: Oral bioavailability in ICR mouse at 20 mg/kg. The format is ADME, organism-based. Conditions: in vivo. A digest of the protocol:
as §1

Data set [9] deals with T2, Hexokinase-4 (Homo sapiens). As to the kind of experiment: Ratio of EC50 for GK50 to compound for activation of human recombinant glucokinase expressed in Escherichia coli BL21(DE3) coexpressing G6PDH assessed as glucose 6-phosphate formation by spectrometric analysis. The essentials: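 EC50 obtained in the same G6PDH-coupled A340 assay of His6-tagged human GK, with GK50 run in parallel. Six compound concentrations per curve, and fold activity over DMSO control fitted to a four-parameter logistic sigmoid. Values are means of three independent experiments.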

Regarding `CC(C)=CCOc1cc(Oc2ccc(S(=O)(=O)N3CCOCC3)cc2)cc(C(=O)Nc2ncc(F)s2)c1`, the EC50 – broadly, the concentration that produces a half-maximal response – at Hexokinase-4 was found to be 52 nM. The fold change (FC) in data set [1] was found to be 1.8.
The corresponding values for `COC1CCN(S(=O)(=O)c2ccc(Oc3cc(OCC=C(C)C)cc(C(=O)Nc4cc(C)n(C)n4)c3)cc2)CC1` are 460 nM and 1.8.
With `CC(C)=CCOc1cc(Oc2ccc(S(=O)(=O)N3C[C@@H](C)O[C@@H](C)C3)cc2)cc(C(=O)Nc2cc(C)n(C)n2)c1`, at Hexokinase-4, the EC50 was 44.8 nM. The fold change (FC) in data set [1] worked out at 1.6.
As for `CC(C)=CCOc1cc(Oc2ccc(S(=O)(=O)N3CC[C@H](F)C3)cc2)cc(C(=O)Nc2cc(C)n(C)n2)c1`, the EC50 on Hexokinase-4 was determined as 63.1 nM. The fold change (FC) in [1] amounted to 1.9.
The corresponding values for `COC1CCN(S(=O)(=O)c2ccc(Oc3cc(OCC=C(C)C)cc(C(=O)Nc4nccs4)c3)cc2)CC1` are 90.4 nM and 1.7.
The like results for `CC(C)=CCOc1cc(Oc2ccc(S(=O)(=O)C3CC3)cc2)cc(C(=O)Nc2cnc(C)cn2)c1` were, in that order, 165 nM and 1.6.
The corresponding values for `CC(C)=CCOc1cc(Oc2ccc(S(=O)(=O)C3CC3)cc2)cc(C(=O)Nc2nc(C(C)(C)C)cs2)c1` are 890 nM and 0.7.
Turning to `CC(C)=CCOc1cc(Oc2ccc(S(=O)(=O)N3CCOCC3)cc2)cc(C(=O)Nc2nccs2)c1`, on Hexokinase-4, the EC50 was determined as 48 nM. Also, in data set [1], the fold change (FC) was 2.1.
The like results for `CC(C)=CCOc1cc(Oc2ccc(S(=O)(=O)N3CC4CCC(C3)O4)cc2)cc(C(=O)Nc2ccn(C)n2)c1` were, in that order, 242 nM and 1.7.
The like results for `CC(C)=CCOc1cc(Oc2ccc(S(=O)(=O)N3CCOCC3)cc2)cc(C(=O)Nc2ccn(C)n2)c1` were, in that order, 297 nM and 3.
The corresponding values for `CC(C)=CCOc1cc(Oc2ccc(S(=O)(=O)N3CC[C@H](F)C3)cc2)cc(C(=O)Nc2nccs2)c1` are 52.3 nM and 1.9.
Take `CC(C)=CCOc1cc(Oc2ccc(S(=O)(=O)C3CC3)cc2)cc(C(=O)Nc2nccn3ccnc23)c1`: the EC50 at Hexokinase-4 is greater than 1000 nM.
For `CC(C)=CCOc1cc(Oc2ccc(S(=O)(=O)N3CC[C@H](F)C3)cc2)cc(C(=O)Nc2ccn(C)n2)c1`, at Hexokinase-4, the EC50 came to 83.5 nM. Also, the fold change (FC) in data set [1] came to 2.1.
The like results for `CC(C)=CCOc1cc(Oc2ccc(S(=O)(=O)N3CC4CCC(C3)O4)cc2)cc(C(=O)Nc2nccs2)c1` were, in that order, 101 nM and 1.7.
Regarding `CC(C)=CCOc1cc(Oc2ccc(S(=O)(=O)C3CC3)cc2)cc(C(=O)NC2=NC(=O)CS2)c1`, on Hexokinase-4, the EC50 came out at 120 nM. Further, the fold change (FC) in data set [1] came out at 1.5.
The corresponding values for `CC(C)=CCOc1cc(Oc2ccc(S(=O)(=O)N3CC4CCC(C3)O4)cc2)cc(C(=O)Nc2ncc(F)s2)c1` are 78 nM and 1.9.
In the case of `CC(C)=CCOc1cc(Oc2ccc(S(=O)(=O)N3CC4CCC(C3)O4)cc2)cc(C(=O)Nc2cc(C)n(C)n2)c1`, the EC50 on Hexokinase-4 stood at 144 nM. Moreover, the fold change (FC) in data set [1] came to 1.5.
As for `CC(C)=CCOc1cc(Oc2ccc(S(=O)(=O)N3CC[C@H](F)C3)cc2)cc(C(=O)Nc2ncc(F)s2)c1`, the EC50 on Hexokinase-4 worked out at 44.8 nM. For the same molecule, the fold change (FC) in [1] is 2.2. Besides, the Activity with Mus musculus is given as 8.1%. Also, the clearance (commonly the volume of plasma or blood freed of the substance per unit of time) in [2] was 17.8 mL/min/kg. For the same molecule, the Vd in data set [3] turned out to be 1.2 L/kg. In data set [4], the half-life (in general, the time in which the quantity being followed falls by half) is 5.9 h. In data set [5], the highest level (Cmax) was 1090 ng/mL. The Tmax (as a rule, the time at which the peak concentration occurs) in data set [6] stood at 1 h. The AUC(0-inf) (commonly total exposure, with the tail of the curve extrapolated) in data set [7] was 1790 ng·h/mL. The bioavailability (in general, dose-corrected exposure relative to a reference, in per cent) in data set [8] amounted to 9.5%.
As to `CC(C)=CCOc1cc(Oc2ccc(S(=O)(=O)N3C[C@@H](C)O[C@@H](C)C3)cc2)cc(C(=O)Nc2nccs2)c1`, the EC50 on Hexokinase-4 was determined as 62.6 nM. Moreover, the fold change (FC) in data set [1] turned out to be 1.5.
The corresponding values for `CC(C)=CCOc1cc(Oc2ccc(S(=O)(=O)C3CC3)cc2)cc(C(=O)Nc2cc(C)n(C)n2)c1` are 90.1 nM and 1.5.
The corresponding values for `CC(C)=CCOc1cc(Oc2ccc(S(=O)(=O)C3CC3)cc2)cc(C(=O)Nc2nc(-c3ccc(F)cc3)cs2)c1` are 250 nM and 0.9.
The corresponding values for `CC(C)=CCOc1cc(Oc2ccc(S(=O)(=O)C3CC3)cc2)cc(C(=O)Nc2ncc(F)s2)c1` are 47.7 nM and 1.8.
Regarding `COC1CCN(S(=O)(=O)c2ccc(Oc3cc(OCC=C(C)C)cc(C(=O)Nc4ncc(F)s4)c3)cc2)CC1`, at Hexokinase-4, the EC50 is 64.6 nM. The fold change (FC) in data set [1] is 1.7.
With `COC1CCN(S(=O)(=O)c2ccc(Oc3cc(OCC=C(C)C)cc(C(=O)Nc4ccn(C)n4)c3)cc2)CC1`, the EC50 on Hexokinase-4 is 491 nM. Further, the fold change (FC) in [1] was found to be 1.7.
Regarding `CC(C)=CCOc1cc(Oc2ccc(S(=O)(=O)N3C[C@@H](C)O[C@@H](C)C3)cc2)cc(C(=O)Nc2ccn(C)n2)c1`, the EC50 on Hexokinase-4 was determined as 265 nM. In addition, the fold change (FC) in data set [1] worked out at 1.8.
The like results for `CC(C)=CCOc1cc(Oc2ccc(S(=O)(=O)N3CCOCC3)cc2)cc(C(=O)Nc2cc(C)n(C)n2)c1` were, in that order, 95.1 nM and 1.5.
As for `CC(C)=CCOc1cc(Oc2ccc(S(=O)(=O)C3CC3)cc2)cc(C(=O)Nc2nccs2)c1`, the EC50 at Hexokinase-4 was determined as 28.3 nM. Also, in [1], the fold change (FC) is 2.4. The Ratio EC50 in data set [9] was 8. Moreover, the Activity in the data set on Mus musculus was 5.5%. Further, in data set [2], the clearance is 3.33 mL/min/kg. Also, the Vd in data set [3] turned out to be 0.28 L/kg. The half-life in data set [4] was 2.3 h. In data set [5], the Cmax (usually the maximum level reached in the sampled fluid or tissue) stood at 15800 ng/mL. Also, the Tmax in [6] came out at 1 h. Also, in data set [7], the AUC(0-inf) worked out at 39800 ng·h/mL. This molecule registered a bioavailability in [8] of 38.6%.
For the molecule `CC(C)=CCOc1cc(Oc2ccc(S(=O)(=O)N3C[C@@H](C)O[C@@H](C)C3)cc2)cc(C(=O)Nc2ncc(F)s2)c1`, on Hexokinase-4, the EC50 was found to be 65.4 nM. In data set [1], the fold change (FC) amounted to 1.7.

The values above are taken from ChEMBL document CHEMBL2021866, “Design, synthesis, and pharmacological evaluation of benzamide derivatives as glucokinase activators” (Bioorg Med Chem, 2012).
